ChEMBL document CHEMBL4725333, “Carbazole-based fluorescent probes for G-quadruplex DNA targeting with superior selectivity and low cytotoxicity” (Bioorg Med Chem, 2020)
Activity calls are given as the source filed them. No cut-off for these calls is given here.

Experiments:
Quadruplex DNA [1] = assay: Binding affinity to human c-myc G-quadruplex DNA in Tris Hcl buffer assessed as increase in fluorescence intensity at 545 nm at 0 to 0.8 uM measured at pH 7.4 by fluorescence emission analysis; conditions: dose microM 0-0.8
Quadruplex DNA [2] = assay: Binding affinity to human c-myc G-quadruplex DNA with TTG AGGG TGGGT AATGGGT GGGT AAA flanking loops assessed as relative fluorescence intensity at 1 uM measured at pH 7.4 by fluorescent titration; format: nucleic-acid assay
Quadruplex DNA [3] = assay: Inhibition of hemin binding to human c-myc G4 quadruplex DNA by measuring peroxidase activity within 30 at 415 nm by G4/hemin peroxidase inhibition assay; format: nucleic-acid assay
How it was run: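 G4/hemin peroxidase assay in 10 mM Tris-HCl, 60 mM KCl, pH 7.4, with c-myc 0.4 µM, hemin 0.8 µM, ABTS²⁻ 0.18 mM and H₂O₂ 0.06 mM, across varied probe concentrations. Oxidized ABTS product followed by absorbance at 415 nm over 30 min.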

Quadruplex DNA [4] = assay: Binding affinity to human c-myc G-quadruplex DNA uM by circular dichroism spectroscopy; format: nucleic-acid assay
How it was run: (§1)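 CD titration of c-myc G-quadruplex DNA (5 µM) with 0–2 equivalents of probe, in 10 mM Tris-HCl, 60 mM KCl, pH 7.4.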

Quadruplex DNA [5] = assay: Binding affinity to human c-myc G-quadruplex DNA with 13-aminopurine substitution assessed as fluorescence intensity in presence of hemin; format: nucleic-acid assay
How it was run: (§2)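 2-aminopurine-labelled c-myc G-quadruplex DNA held at 2 µM in 10 mM Tris-HCl, pH 7.4, 60 mM KCl. Probe or hemin added gradually, and 2-Ap fluorescence intensity monitored.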

Quadruplex DNA [6] = assay: Binding affinity to human c-myc G-quadruplex DNA with TTG AGGG TGGGT AGGGT GGGT AAATA flanking loops assessed as relative fluorescence intensity at 1 uM measured at pH 7.4 by fluorescent titration; format: nucleic-acid assay
Quadruplex DNA [7] = assay: Binding affinity to human c-myc G-quadruplex DNA assessed as increase in fluorescence in presence of c-myc at 1 uM by fluorescence titration analysis; format: nucleic-acid assay
How it was run: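 Probe at 1 µM in 10 mM Tris-HCl, 60 mM KCl, pH 7.4, titrated stepwise with c-myc G-quadruplex DNA (0–3 µM). Emission monitored near 545–547 nm, and F/F₀ of integral fluorescence fitted to an independent-site model. Linear range 0–0.8 µM DNA; detection limit from LOD = 3σ/k.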

Quadruplex DNA [8] = assay: Binding affinity to G-quadruplex DNA in human HCCC9810 cells increase in fluorescence intensity at 20 uM by confocal fluorescence microscopy; format: cell-based
How it was run: (§3)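 Live HCCC-9810 cells stained 0.5 h with probe at 20 µM together with DAPI (5 mg/mL) as nuclear counterstain. Imaged by confocal fluorescence microscopy. Intracellular location is assigned from co-staining with DAPI, and uptake is judged from fluorescence intensity within the cells.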

Quadruplex DNA [9] = assay: Binding affinity to human c-myc G-quadruplex DNA with 4-aminopurine substitution assessed as fluorescence intensity in presence of hemin; format: nucleic-acid assay
How it was run: as §2

[10] = Cytotoxicity against human HCCC9810 cells assessed as reduction in cell viability incubated for 72 hr by CCK8 assay; format: cell-based; conditions: HCCC9810, 72 h
How it was run: (§4)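 HCCC-9810, RBE and 293T cells exposed to probe at 0–100 µM for 72 h. Viable cells quantified by CCK-8 assay.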

Quadruplex DNA [11] = assay: Binding affinity to human c-myc G-quadruplex DNA with TTG AGGG TGGGT AGGGT ATGGGT AAA flanking loops assessed as relative fluorescence intensity at 1 uM measured at pH 7.4 by fluorescent titration; format: nucleic-acid assay
Quadruplex DNA [12] = assay: Binding affinity to human c-myc G-quadruplex DNA assessed as displacement of fluorescent labelled compound by measuring decrease in emission in presence of hemin by FID assay; format: nucleic-acid assay
Quadruplex DNA [13] = assay: Binding affinity to human c-myc G-quadruplex DNA assessed as increase in fluorescence in presence of BSA/HSA at 1 uM by fluorescence titration analysis; format: nucleic-acid assay
How it was run: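 Probe fluorescence followed with increasing BSA or HSA as interfering proteins, in the same Tris-HCl/KCl pH 7.4 titration system.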

Quadruplex DNA [14] = assay: Binding affinity to human c-myc G-quadruplex DNA with TTG AATGGG TGGGT AGGGT GGGT AAA flanking loops assessed as relative fluorescence intensity at 1 uM measured at pH 7.4 by fluorescent titration; format: nucleic-acid assay
Quadruplex DNA [15] = assay: Binding affinity to human c-myc G-quadruplex DNA with AGGG TGGGT AGGGT GGGT AAA flanking loops assessed as relative fluorescence intensity at 1 uM measured at pH 7.4 by fluorescent titration; format: nucleic-acid assay
Quadruplex DNA [16] = assay: Binding affinity to human c-myc G-quadruplex DNA with 4-aminopurine substitution assessed as fluorescence intensity; format: nucleic-acid assay
How it was run: as §2

Quadruplex DNA [17] = assay: Binding affinity to human c-myc G-quadruplex DNA in Tris Hcl buffer assessed as fluorescence lifetime of compound at 400 nm at pH 7.4 by fluorescence emission analysis (Rvb (absence of c-myc G-quadruplex DNA ) = 0.513 ns); format: nucleic-acid assay
Quadruplex DNA [18] = assay: Binding affinity to G-quadruplex DNA in human HCCC9810 cells increase in fluorescence intensity in cytoplasm at 20 uM by confocal fluorescence microscopy; format: cell-based
How it was run: as §3

Quadruplex DNA [19] = assay: Binding affinity to human c-myc G-quadruplex DNA with TTG AGGG TGGGT AGGGT GGGT flanking loops assessed as relative fluorescence intensity at 1 uM measured at pH 7.4 by fluorescent titration; format: nucleic-acid assay
Quadruplex DNA [20] = assay: Effect on topology of human c-myc G-quadruplex DNA assessed as change in conformation at 265 nm by circular dichroism spectroscopy
HEK-293T = assay: Cytotoxicity against human 293T cells assessed as reduction in cell viability incubated for 72 hr by CCK8 assay; format: cell-based
How it was run: as §4

Quadruplex DNA [21] = assay: Binding affinity to human c-myc G-quadruplex DNA with 22-aminopurine substitution assessed as fluorescence intensity; format: nucleic-acid assay
How it was run: as §2

Quadruplex DNA [22] = assay: Effect on topology of human c-myc G-quadruplex DNA assessed as change in conformation at 245 nm at DNA to compound ratio of 1:1 by circular dichroism spectroscopy; format: nucleic-acid assay
How it was run: as §1

[23] = Cytotoxicity against human RBE cells assessed as reduction in cell viability incubated for 72 hr by CCK8 assay; format: cell-based
How it was run: as §4

Quadruplex DNA [24] = assay: Binding affinity to human c-myc G-quadruplex DNA with TTG AGGG TAAGGGT AGGGT GGGT AAA flanking loops assessed as relative fluorescence intensity at 1 uM measured at pH 7.4 by fluorescent titration; format: nucleic-acid assay
Quadruplex DNA [25] = assay: Induction of stabilization of human c-myc G-quadruplex assessed inhibition of Taq polymerase mediated DNA polymerization at high concentration upto 20 uM by PCR-stop assay; format: nucleic-acid assay; conditions: dose microM <=20
How it was run: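 PCR-stop assay. Probe (0–20 µM) was added to 1x PCR buffer containing 10 pmol c-myc template, 10 pmol c-myc rev primer, 0.2 mM dNTPs and 1.5 units Taq polymerase. Products were resolved on 15% non-denaturing polyacrylamide gels in 1× TBE. A mutant c-myc oligomer unable to fold served as control.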

Quadruplex DNA [26] = assay: Binding affinity to human c-myc G-quadruplex DNA with TTGA GGG T GGG TA GGG T GGG TAAA flanking loops assessed as relative fluorescence intensity at 1 uM measured at pH 7.4 by fluorescent titration; format: nucleic-acid assay
Quadruplex DNA [27] = assay: Binding affinity to human c-myc G-quadruplex DNA with 22-aminopurine substitution assessed as fluorescence intensity in presence of hemin; format: nucleic-acid assay
How it was run: as §2

Quadruplex DNA [28] = assay: Binding affinity to human c-myc G-quadruplex DNA with 13-aminopurine substitution assessed as fluorescence intensity; format: nucleic-acid assay
How it was run: as §2

Quadruplex DNA [29] = assay: Competitive binding affinity to human c-myc G-quadruplex DNA assessed as increase in fluorescence in presence of ssDNA and dsDNA at 1 uM by fluorescence titration analysis; format: nucleic-acid assay
How it was run: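 Competition titration: probe at 1 µM with 20 µM ds26 duplex DNA, then stepwise addition of c-myc G-quadruplex DNA, in 10 mM Tris-HCl, 60 mM KCl, pH 7.4. Read-out was fluorescence emission.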

COCCOCCOCCn1c2ccccc2c2cc(/C=C/c3cccc[n+]3C)ccc21.[I-]
Activity (Quadruplex DNA [1]): Active
Flu intensity (Quadruplex DNA [2]): 632
Activity (Quadruplex DNA [3]): inactive
Activity (Quadruplex DNA [4]): Active
Activity (Quadruplex DNA [5]): inactive
Flu intensity (Quadruplex DNA [6]): 852
Activity (Quadruplex DNA [7]): Active
Activity (Quadruplex DNA [8]): Active
Activity (Quadruplex DNA [9]): inactive
IC50 [10]: > 40 µM
Flu intensity (Quadruplex DNA [11]): 570
Activity (Quadruplex DNA [12]): inactive
Activity (Quadruplex DNA [13]): Active
Flu intensity (Quadruplex DNA [14]): 702
Flu intensity (Quadruplex DNA [15]): 846
Activity (Quadruplex DNA [16]): Active
Time (Quadruplex DNA [17]): 3.87 nanoseconds
Activity (Quadruplex DNA [18]): Active
Flu intensity (Quadruplex DNA [19]): 861
Activity (Quadruplex DNA [20]): inactive
IC50 (HEK-293T): 40 µM
Activity (Quadruplex DNA [21]): Active
Activity (Quadruplex DNA [22]): inactive
IC50 [23]: > 40 µM
Flu intensity (Quadruplex DNA [24]): 910
Activity (Quadruplex DNA [25]): Active
Flu intensity (Quadruplex DNA [26]): 695
Activity (Quadruplex DNA [27]): inactive
Activity (Quadruplex DNA [28]): Active
Activity (Quadruplex DNA [29]): Active
